This note sets out measurements from paper PMC10950693 (International Journal for Parasitology: Drugs and Drug …, 2024).

Usually CC50 stands for the concentration at which the toxic effect on the cells reaches its halfway point.

The data set can be described thus: Cytotoxicity against murine macrophages, alamarBlue, 24 h. The conditions noted are these: mouse, J774A.1 murine macrophages. It is filed as cell-based. The method, boiled down:
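J774A.1 macrophages were kept in DMEM with 10% FBS at 37 °C, 5% CO2. Cells were seeded at 10^4/well and allowed 3–4 h to adhere. Serial dilutions were added with 10% alamarBlue for 24 h at 37 °C, 5% CO2, then fluorescence was read. CC50 was derived by four-parameter variable-slope nonlinear regression.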
For orientation: Resazurin is reduced to fluorescent resorufin, in cell work by metabolically active cells.

Compound `O=C(Cn1ccnc1[N+](=O)[O-])NCc1ccccc1` [B, benznidazole] registered a CC50 at 24 h of 399.9 ± 1.4 µM.

Turning to `CCCCCCCCCCCCCCCCOP(=O)([O-])OCC[N+](C)(C)C` [M, miltefosine], the midpoint of cytotoxicity, the CC50 at 24 h, lay at 72.2 ± 8.85 µM.
